Results: ChEMBL document CHEMBL4145556, “Carbazole-, Aspidofractinine-, and Aspidocarpamine-Type Alkaloids from Pleiocarpa pycnantha” (J Nat Prod, 2018)

Key:
HEK293 = test: Cytotoxicity against HEK293 cells assessed as reduction in cell viability by CMFDA dye based fluorescence assay; conditions: human
In short: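 Viability of HEK293/NF-κB-luc cells was tracked with 2.5 μM CMFDA loaded 1 h before seeding at 10^4 cells/well. After overnight incubation, samples were added with 20 ng/mL TNF-α for 5 h. Fluorescence was read after lysis. Duplicate wells, three independent experiments.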

[1] = Inhibition of TNFalpha stimulated NF-kappaB (unknown origin) expressed in HEK293 cells after 5 hrs by luciferase reporter gene based luminescence assay; type: cell-based; conditions: Homo sapiens, HEK293, 5 h
In short: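 HEK293/NF-κB-luc cells loaded 1 h with 2.5 μM CMFDA, seeded at 10^4 cells/well and incubated overnight. Samples were added, with TNF-α stimulation at 20 ng/mL for 5 h. After lysis, fluorescence was read, then luciferase luminescence. Luminescence was normalized to each well's fluorescence and IC50 derived. Duplicate wells, three independent experiments.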

Compound | Activity (HEK293) | IC50 [1] [µM]
COC(=O)[C@@H]1C[C@@]23CCCN4CC[C@@]5(c6ccccc6N(C)[C@]15CC2)[C@@H]43 | Non-Toxic | 8.8
COC(=O)c1nccc2c1[nH]c1ccccc12 | Non-Toxic | > 50
C/C=C1/COC(=O)[C@@H]2[C@H]1C[C@@H]1NCCc3c1n2c1ccccc31 | Non-Toxic | 9.4
C/C=C1/C[N@+]2(C)C3Cc4c([nH]c5ccc(O)cc45)[C@@H]2C[C@H]1[C@@H]3CO | Non-Toxic | > 50
C=C1C(=O)O[C@@H]2C3O[C@]3(C)CC/C=C(\C)CC[C@@H]12 (stereo partly drawn) | Non-Toxic | 0.4
O=c1cc(-c2ccc(Br)cc2)oc2ccccc12 | Non-Toxic | –
C[C@H]1NCCc2c1cc1c([nH]c3ccccc31)c2CO | Non-Toxic | > 50
